According to ChEMBL document CHEMBL5303300, “EUbOPEN Chemogenomics Library - Multiplex” (2023):
Where “and” joins values, the source holds several entries; their conditions need not be identical. Equal values may be shown once.

System: U2OS
Assay: Multiplex assay against U2OS
Format: toxicity, cell-based
Settings: human, number of replicates 2
Summary of the method: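 On a CQ1 microscope at 37°C and 5% CO2, live cells were imaged after compound addition. They had been stained at seeding with Hoechst33342, BioTracker Green Microtubule Cytoskeleton Dye, MitoTracker Red and Annexin V Alexa Fluor 680. CellPathfinder machine-learning gating assigned cells to Hoechst high-intensity objects or normal cells, normal cells to healthy, pyknosed or fragmented nuclei, and pyknosed cells to mitotic or apoptotic. Tubulin, mitochondrial-mass and membrane-permeability phenotypes are per cents of healthy-nucleus cells.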

[1] = 12 h, 1 µM, compound concentration 1 uM
[2] = 12 h, 10 µM, compound concentration 10 uM
[3] = 24 h, 1 µM, compound concentration 1 uM
[4] = 24 h, 10 µM, compound concentration 10 uM
[5] = 48 h, 1 µM, compound concentration 1 uM
[6] = 48 h, 10 µM, compound concentration 10 uM

CNS(=O)(=O)c1ccc(N(C)C)c(Nc2ncnc3cc(OC)c(OC)cc23)c1
Population Apoptotic (%) [1]: 100% and 61% | Population Healthy Nuclei (%) [1]: 73% and 84% | Population Hoechst High Intensity Objects (%) [1]: 0% | Population Membrane Permeable-Phenotype (%) [1]: 0% | Population Mitochondria Different-Phenotype (%) [1]: 0% | Population Normal (%) [1]: 100% and 99% | Population Pyknosed Nuclei (%) [1]: 11% and 12% | Population Tubulin-Different-Phenotype (%) [1]: 73% and 87% | Population Apoptotic (%) [2]: 50% and 64% | Population Healthy Nuclei (%) [2]: 44% and 86% | Population Hoechst High Intensity Objects (%) [2]: 0% | Population Membrane Permeable-Phenotype (%) [2]: 3% and 2% | Population Mitochondria Different-Phenotype (%) [2]: 0% and 2% | Population Mitotic Cells (%) [2]: 50% and 35% | Population Normal (%) [2]: 100% | Population Pyknosed Nuclei (%) [2]: 20% and 10% | Population Tubulin-Different-Phenotype (%) [2]: 42% and 64% | Total Cell Count [2]: 59 and 156 | Population Apoptotic (%) [3]: 60% and 71% | Population Healthy Nuclei (%) [3]: 60% and 88% | Population Hoechst High Intensity Objects (%) [3]: 0% | Population Membrane Permeable-Phenotype (%) [3]: 5% and 1% | Population Mitochondria Different-Phenotype (%) [3]: 0% and 1% | Population Mitotic Cells (%) [3]: 40% and 28% | Population Normal (%) [3]: 100% | Population Pyknosed Nuclei (%) [3]: 16% and 9% | Population Tubulin-Different-Phenotype (%) [3]: 72% and 88% | Population Apoptotic (%) [4]: 87% and 63% | Population Healthy Nuclei (%) [4]: 66% and 82% | Population Hoechst High Intensity Objects (%) [4]: 0% | Population Membrane Permeable-Phenotype (%) [4]: 5% and 3% | Population Mitochondria Different-Phenotype (%) [4]: 5% and 1% | Population Mitotic Cells (%) [4]: 12% and 36% | Population Normal (%) [4]: 100% and 99% | Population Pyknosed Nuclei (%) [4]: 13% and 14% | Population Tubulin-Different-Phenotype (%) [4]: 51% and 64% | Population Apoptotic (%) [5]: 50% and 76% | Population Healthy Nuclei (%) [5]: 69% and 90% | Population Hoechst High Intensity Objects (%) [5]: 0% | Population Membrane Permeable-Phenotype (%) [5]: 4% and 0% | Population Mitochondria Different-Phenotype (%) [5]: 2% and 0% | Population Mitotic Cells (%) [5]: 50% and 23% | Population Normal (%) [5]: 100% | Population Pyknosed Nuclei (%) [5]: 10% and 5% | Population Tubulin-Different-Phenotype (%) [5]: 82% and 92% | Population Apoptotic (%) [6]: 83% and 66% | Population Healthy Nuclei (%) [6]: 52% and 78% | Population Hoechst High Intensity Objects (%) [6]: 0% | Population Membrane Permeable-Phenotype (%) [6]: 13% and 5% | Population Mitochondria Different-Phenotype (%) [6]: 1% and 5% | Population Mitotic Cells (%) [6]: 16% and 33% | Population Normal (%) [6]: 99% | Population Pyknosed Nuclei (%) [6]: 11% and 14% | Population Tubulin-Different-Phenotype (%) [6]: 58% and 68%

C=CC(=O)Nc1cccc(C)c1Nc1ncc2cc(-c3c(Cl)c(OC)cc(OC)c3Cl)ccc2n1
Population Apoptotic (%) [1]: 81% and 76% | Population Fragmented Nuclei (%) [1]: 9% and 3% | Population Healthy Nuclei (%) [1]: 69% and 91% | Population Hoechst High Intensity Objects (%) [1]: 1% and 0% | Population Membrane Permeable-Phenotype (%) [1]: 5% and 0% | Population Mitochondria Different-Phenotype (%) [1]: 0% | Population Mitotic Cells (%) [1]: 18% and 23% | Population Normal (%) [1]: 98% and 100% | Population Tubulin-Different-Phenotype (%) [1]: 75% and 77% | Population Apoptotic (%) [2]: 54% and 69% | Population Healthy Nuclei (%) [2]: 45% and 68% | Population Hoechst High Intensity Objects (%) [2]: 0% | Population Membrane Permeable-Phenotype (%) [2]: 0% and 5% | Population Mitochondria Different-Phenotype (%) [2]: 0% and 9% | Population Mitotic Cells (%) [2]: 45% and 30% | Population Normal (%) [2]: 100% | Population Pyknosed Nuclei (%) [2]: 33% and 26% | Population Tubulin-Different-Phenotype (%) [2]: 80% and 56% | Population Apoptotic (%) [3]: 71% and 50% | Population Healthy Nuclei (%) [3]: 63% and 88% | Population Hoechst High Intensity Objects (%) [3]: 1% and 0% | Population Membrane Permeable-Phenotype (%) [3]: 0% and 1% | Population Mitochondria Different-Phenotype (%) [3]: 0% | Population Mitotic Cells (%) [3]: 28% and 50% | Population Normal (%) [3]: 98% and 100% | Population Pyknosed Nuclei (%) [3]: 18% and 8% | Population Tubulin-Different-Phenotype (%) [3]: 87% and 78% | Population Apoptotic (%) [4]: 86% and 90% | Population Fragmented Nuclei (%) [4]: 17% and 7% | Population Healthy Nuclei (%) [4]: 40% and 54% | Population Hoechst High Intensity Objects (%) [4]: 0% | Population Membrane Permeable-Phenotype (%) [4]: 0% and 1% | Population Mitochondria Different-Phenotype (%) [4]: 0% and 8% | Population Mitotic Cells (%) [4]: 13% and 9% | Population Normal (%) [4]: 100% | Population Pyknosed Nuclei (%) [4]: 42% and 38% | Population Tubulin-Different-Phenotype (%) [4]: 92% and 65% | Population Apoptotic (%) [5]: 70% and 59% | Population Fragmented Nuclei (%) [5]: 10% and 1% | Population Healthy Nuclei (%) [5]: 72% and 88% | Population Hoechst High Intensity Objects (%) [5]: 1% and 0% | Population Membrane Permeable-Phenotype (%) [5]: 4% and 1% | Population Mitochondria Different-Phenotype (%) [5]: 1% and 0% | Population Mitotic Cells (%) [5]: 29% and 40% | Population Normal (%) [5]: 98% and 99% | Population Pyknosed Nuclei (%) [5]: 17% and 9% | Population Tubulin-Different-Phenotype (%) [5]: 90% and 85% | Population Apoptotic (%) [6]: 77% and 93% | Population Fragmented Nuclei (%) [6]: 6% and 9% | Population Healthy Nuclei (%) [6]: 31% and 40% | Population Hoechst High Intensity Objects (%) [6]: 0% and 1% | Population Membrane Permeable-Phenotype (%) [6]: 11% and 10% | Population Mitochondria Different-Phenotype (%) [6]: 11% and 10% | Population Normal (%) [6]: 100% and 98% | Population Pyknosed Nuclei (%) [6]: 62% and 50% | Population Tubulin-Different-Phenotype (%) [6]: 100% and 91%
